Test results from ChEMBL document CHEMBL1287760, “Optimization of purine-nitrile TbcatB inhibitors for use in vivo and evaluation of efficacy in murine models” (Bioorg Med Chem, 2010).
In brackets after ≈: the same amount, converted by molar mass.

What was measured:
[1] = Half life in CD1 mouse plasma by UPLC-MS analysis; format: ADME, cell-free
Method in brief: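 Half-life in mouse plasma measured at 37 °C.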

BJ = assay: Cytotoxicity against human BJ cells after 72 hrs by alamar blue assay; format: cell-based
[2] = Chemical stability in dimethyl sulfoxide at pH 7.4 after 14 days; format: physicochemical; settings: buffer, pH 7.4, 336 h
Method in brief: (§1)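 DMSO stability followed over 14 days for non-metabolic degradation.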

Mus musculus [3] = assay: Stability of the compound in po dosed mouse blood assessed as 3-(2-cyano-6-(3,4-dichlorobenzylamino)-9H-purin-9-yl)propanoic acid level after 4 hrs; format: ADME, organism-based; settings: in vivo
Method in brief: (§2)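 Oral gavage of compound suspensions to female Balb/c mice; blood sampled retro-orbitally at 1, 2 and 4 h (one sample per mouse) and by cardiac puncture at 48 h. Parent compound and metabolites measured by UPLC–MS; metabolite identity assigned by MS/MS against a synthesized standard.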

[4] = Permeability of the compound assessed as ratio of compound in acceptor chamber to amount of compound in donor chamber at pH 5 by PAMPA assay; format: ADME
[5] = Permeability of the compound assessed as ratio of compound in acceptor chamber to amount of compound in donor chamber at pH 7.4 by PAMPA assay; format: ADME
HepG2 = assay: Cytotoxicity against human HepG2 cells after 72 hrs by alamar blue assay; format: cell-based; settings: hepg2, 72 h
[6] = Chemical stability in phosphate buffered saline at pH 5 after 14 days; format: physicochemical; settings: buffer, pH 5, 336 h
Method in brief: (§3)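 Stability in PBS (pH 3, 5 and 7.4) followed over 14 days for non-metabolic degradation.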

[7] = Chemical stability in phosphate buffered saline at pH 7.4 after 14 days; format: physicochemical; settings: buffer, pH 7.4, 336 h; method in brief: as §3
[8] = Chemical stability in dimethyl sulfoxide at pH 5 after 14 days; format: physicochemical; settings: buffer, pH 5, 336 h; method in brief: as §1
[9] = Permeability of the compound assessed as ratio of compound in acceptor chamber to amount of compound in donor chamber at pH 3 by PAMPA assay; format: ADME
[10] = Toxicity in human erythrocyte assessed as hemolysis at 10 uM after 5 hrs; format: cell-based; settings: erythrocytes, read-out: Activity
Method in brief: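 Human erythrocytes washed three times after spinning whole blood at 1000g for 5 min. Test compound at 10 µM final, 2% hematocrit. PBS negative control; 0.4% saponin dilution series as standard. After centrifugation, supernatant absorbance read at 414 nm and % hemolysis taken from the calibration curve. Triplicate.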

Mus musculus [11] = assay: Stability of the compound in po dosed mouse blood assessed as 3-(2-cyano-6-(3,4-dichlorobenzylamino)-9H-purin-9-yl)propanoic acid level after 1 hr; format: ADME, organism-based; settings: in vivo; method in brief: as §2
[12] = Chemical stability in dimethyl sulfoxide at pH 3 after 14 days; format: physicochemical; settings: buffer, pH 3, 336 h; method in brief: as §1
[13] = Half life in CD1 mouse liver microsomes by UPLC-MS analysis; format: ADME, Microsome; settings: CD1, mouse, liver microsomes
Method in brief: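 CD-1 female mouse liver microsomes in 0.1 M potassium phosphate pH 7.4 with EDTA and NADPH-regenerating solutions, 37 °C, shaken. Samples at 0, 0.5, 1 and 2 h quenched with cold acetonitrile containing caffeine internal standard. UPLC–MS (SIR) read-out. Log peak-area ratio versus time gives slope; k = −2.303 × slope, t1/2 = 0.693/k.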

Trypanosoma brucei = assay: Antitrypanosomal activity against Trypanosoma brucei after 48 hrs; format: functional, organism-based
[14] = Chemical stability in phosphate buffered saline at pH 3 after 14 days; format: physicochemical; settings: buffer, pH 3, 336 h; method in brief: as §3
Mus musculus [15] = assay: Stability of the compound in po dosed mouse blood assessed as 3-(2-cyano-6-(3,4-dichlorobenzylamino)-9H-purin-9-yl)propanoic acid level; format: ADME, organism-based; settings: in vivo; method in brief: as §2
[16] = Aqueous solubility of compound in deionized water; format: physicochemical
Method in brief: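 Aqueous solubility measured in deionized water.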

Raji = assay: Cytotoxicity against human Raji cells after 72 hrs by alamar blue assay; format: cell-based
HEK293 = assay: Cytotoxicity against human HEK293 cells after 72 hrs by alamar blue assay; format: cell-based; settings: hek293, 72 h
[17] = Therapeutic index, ratio of EC50 for human cells to EC50 for Trypanosoma brucei; settings: human cells versus Trypanosoma brucei, read-out: Ratio EC50
Method in brief: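 Index = EC50 against the most sensitive mammalian line (HEK 293, Hep G2, BJ, Raji) divided by EC50 against T.b. brucei.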

[18] = Inhibition of Trypanosoma brucei cathepsin B expressed in Pichia pastoris
Mus musculus [19] = assay: Stability of the compound in po dosed mouse blood; format: ADME, organism-based; settings: in vivo; method in brief: as §2

Row | half-life [1] | Ratio [5] | Ratio [9] | half-life [13] | EC50 (Trypanosoma brucei) | solubility [16] | SMILES | hemolysis at 5 h, 10 µM [10] | selectivity ratio [17] | also measured
1 | 5.1 h | 1300 | 1500 | 0.6 h | 1.4 µM | 10.4 µM (≈ 3.92 µg/mL) | N#Cc1nc(NCc2ccc(Cl)c(Cl)c2)c2ncn(CCCO)c2n1 | 0.7% | > 20 | Activity (BJ): Non-toxic; Stability [2]: Stable; Stability (Mus musculus [3]): Unstable; Ratio [4]: 960; Activity (HepG2): Non-toxic; Stability [6]: Stable; Stability [7]: Stable; Stability [8]: Stable; Stability (Mus musculus [11]): Unstable; Stability [12]: Stable; Stability [14]: Stable; Stability (Mus musculus [15]): > 50 µM; Activity (Raji): Non-toxic; Activity (HEK293): Non-toxic
2 | – | – | – | – | > 25 µM | – | N#Cc1nc(NCc2ccc(Cl)c(Cl)c2)c2ncn(CCC(=O)O)c2n1 | – | – | IC50 [18]: 2.6 µM
3 | 40.9 h | 1770 | 1800 | 0.53 h | 2.4 µM | 4.2 µM (≈ 1.64 µg/mL) | COCCCn1cnc2c(NCc3ccc(Cl)c(Cl)c3)nc(C#N)nc21 | 0.7% | > 10 | Stability (Mus musculus [19]): Unstable
